Assay results reported in ChEMBL document CHEMBL3244326, “Synthesis and antiviral activity of certain thiazole C-nucleosides” (J Med Chem, 1977).
Calls of active or inactive are those of the source. The calls are words filed in the database; no cut-off is given here.

How the values were obtained:
Ehrlich [1] = experiment: Inhibition of purine nucleotide biosynthesis in mouse Ehrlich ascites tumor cells assessed as inhibition of [14C]hypoxanthine into adenine nucleotides at 1 mM after 60 mins incubation; format: functional; conditions: 1 h
How it was run: (§1)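 Ehrlich ascites tumor cell suspensions preincubated at 37 °C for 20 min with or without 1 mM compound. [14C]Hypoxanthine (55 µCi/µmol) then added to a final 0.1 mM, followed by 60 min more incubation. Adenine (AMP+ADP+ATP) and guanine (GMP+GDP+GTP) nucleotides separated by TLC on PEI-cellulose; % inhibition of label incorporation.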

Human alphaherpesvirus 1 = experiment: Antiviral activity against type 1 herpes simplex virus type 1 infected in human KB cells assessed as reduction in cytopathic effect after 72 hrs incubation; format: functional, organism-based
How it was run: (§2)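 Human nasopharyngeal carcinoma (KB) cells infected with virus and tested at compound concentrations of 1000 to 1 ug/ml. After 72 h incubation at 37 °C, inhibition of viral cytopathic effect was scored by observation and expressed as a virus rating (VR). Values are the average of one to five tests.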

Ehrlich [2] = experiment: Inhibition of purine nucleotide biosynthesis in mouse Ehrlich ascites tumor cells assessed as inhibition of [14C]hypoxanthine into guanine nucleotides at 1 mM after 60 mins incubation; format: functional; conditions: 1 h; how it was run: as §1
KB = experiment: Antiviral activity against type 13 rhinovirus infected in human KB cells assessed as reduction in cytopathic effect after 72 hrs incubation; format: functional, cell-based; conditions: Human rhinovirus A13; how it was run: as §2
Human respirovirus 1 [3] = experiment: Antiviral activity against type 1 parainfluenza virus infected in mouse assessed as mouse survival at 77.5 mg/kg, po thrice a day for 8 days after 1 hr viral infection; format: functional, organism-based; parameters: dose 77.5 mg/kg
How it was run: (§3)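 Sendai (type 1 parainfluenza) virus given intranasally to female mice (18-20 g). Oral dosing three times daily for 8 days, beginning 1 h post-inoculation; 10 infected mice per dose, with a carboxymethylcellulose placebo group. Survivors/total counted, with p values for the survivor increase.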

Human respirovirus 1 [4] = experiment: Antiviral activity against type 1 parainfluenza virus infected in mouse assessed as mouse mean death day at 38.8 mg/kg, po thrice a day for 8 days after 1 hr viral infection (reference value: 8.9 days); format: functional
Mus musculus [5] = experiment: Toxicity in mouse assessed as survival at 77.5 mg/kg, po; format: organism-based; parameters: dose 77.5 mg/kg, route oral; conditions: in vivo
How it was run: (§4)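 Uninfected toxicity-control mice, 5 per dose, received compound by the oral route alongside the infected groups. Survivors/total recorded, and weight gain was observed.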

Human respirovirus 1 [6] = experiment: Antiviral activity against type 1 parainfluenza virus infected in mouse assessed as mouse survival at 38.8 mg/kg, po thrice a day for 8 days after 1 hr viral infection; format: functional, organism-based; parameters: dose 38.8 mg/kg; how it was run: as §3
Human respirovirus 1 [7] = experiment: Antiviral activity against type 1 parainfluenza virus infected in mouse assessed as mouse mean death day at 77.5 mg/kg, po thrice a day for 8 days after 1 hr viral infection (reference value: 8.9 days); format: functional
Human respirovirus 1 [8] = experiment: Antiviral activity against type 1 parainfluenza virus infected in mouse assessed as mouse survival at 155 mg/kg, po thrice a day for 8 days after 1 hr viral infection; format: functional, organism-based; parameters: dose 155 mg/kg; how it was run: as §3
Mus musculus [9] = experiment: Toxicity in mouse assessed as survival at 155 mg/kg, po; format: organism-based; parameters: dose 155 mg/kg, route oral; conditions: in vivo; how it was run: as §4
Human respirovirus 1 [10] = experiment: Antiviral activity against type 1 parainfluenza virus infected in mouse assessed as mouse mean death day at 155 mg/kg, po thrice a day for 8 days after 1 hr viral infection (reference value: 8.9 days); format: functional
Human respirovirus 1 [11] = experiment: Antiviral activity against type 1 parainfluenza virus infected in mouse assessed as mouse survival at 104 mg/kg, po thrice a day for 8 days after 1 hr viral infection; format: functional, organism-based; parameters: dose 104 mg/kg; how it was run: as §3
Human respirovirus 1 [12] = experiment: Antiviral activity against type 1 parainfluenza virus infected in mouse assessed as mouse mean death day at 52 mg/kg, po thrice a day for 8 days after 1 hr viral infection (reference value: 8.9 days); format: functional
Human respirovirus 1 [13] = experiment: Antiviral activity against type 1 parainfluenza virus infected in mouse assessed as mouse mean death day at 104 mg/kg, po thrice a day for 8 days after 1 hr viral infection (reference value: 8.9 days); format: functional
Human respirovirus 1 [14] = experiment: Antiviral activity against type 1 parainfluenza virus infected in mouse assessed as mouse mean death day at 26 mg/kg, po thrice a day for 8 days after 1 hr viral infection (reference value: 8.9 days); format: functional
Mus musculus [15] = experiment: Toxicity in mouse assessed as survival at 104 mg/kg, po; format: organism-based; parameters: dose 104 mg/kg, route oral; conditions: in vivo; how it was run: as §4
Human respirovirus 1 [16] = experiment: Antiviral activity against type 1 parainfluenza virus infected in mouse assessed as mouse mean death day at 99 mg/kg, po thrice a day for 8 days after 1 hr viral infection (reference value: 8.9 days); format: functional
Mus musculus [17] = experiment: Toxicity in mouse assessed as survival at 99 mg/kg, po; format: organism-based; parameters: dose 99 mg/kg, route oral; conditions: in vivo; how it was run: as §4
Human respirovirus 1 [18] = experiment: Antiviral activity against type 1 parainfluenza virus infected in mouse assessed as mouse mean death day at 49.5 mg/kg, po thrice a day for 8 days after 1 hr viral infection (reference value: 8.9 days); format: functional

Structure (SMILES): NC(=S)c1csc([C@@H]2O[C@H](CO)[C@@H](O)[C@H]2O)n1
- inhibition at 1000 µM (Ehrlich [1]): 0%
- Activity (Human alphaherpesvirus 1): inactive
- inhibition at 1000 µM (Ehrlich [2]): 12%
- Activity (KB): inactive

Structure (SMILES): NC(=O)c1csc(-c2ccc(CO)o2)n1
- inhibition at 1000 µM (Ehrlich [1]): 0%
- Activity (Human alphaherpesvirus 1): inactive
- inhibition at 1000 µM (Ehrlich [2]): 0%
- Activity (KB): inactive

Structure (SMILES): CC(=O)OC[C@H]1O[C@@H](c2nc(C(N)=O)cs2)[C@H](OC(C)=O)[C@@H]1OC(C)=O
- inhibition at 1000 µM (Ehrlich [1]): 0%
- Activity (Human alphaherpesvirus 1): Active
- Survival (Human respirovirus 1 [3]): Active
- Time (Human respirovirus 1 [4]): 11 days
- Activity (Mus musculus [5]): Non-toxic
- Survival (Human respirovirus 1 [6]): Active
- inhibition at 1000 µM (Ehrlich [2]): 42%
- Time (Human respirovirus 1 [7]): 11.9 days
- Survival (Human respirovirus 1 [8]): Active
- Activity (Mus musculus [9]): Non-toxic
- Time (Human respirovirus 1 [10]): 8.6 days
- Activity (KB): inactive

Structure (SMILES): C[C@H]1O[C@@H](c2nc(C(N)=O)cs2)[C@H](O)[C@@H]1O
- inhibition at 1000 µM (Ehrlich [1]): 0%
- Activity (Human alphaherpesvirus 1): inactive
- inhibition at 1000 µM (Ehrlich [2]): 0%
- Activity (KB): inactive

Structure (SMILES): NC(=O)c1csc([C@@H]2O[C@H](CO)[C@@H](O)[C@H]2O)n1 [TIAZOFURIN]
- inhibition at 1000 µM (Ehrlich [1]): 0%
- Survival (Human respirovirus 1 [11]): Active
- Activity (Human alphaherpesvirus 1): Active
- Time (Human respirovirus 1 [12]): 11 days
- Time (Human respirovirus 1 [13]): 12.3 days
- inhibition at 1000 µM (Ehrlich [2]): 69%
- Time (Human respirovirus 1 [14]): 10.9 days
- Activity (Mus musculus [15]): Non-toxic
- Activity (KB): Active

Structure (SMILES): NC(=O)c1cnc([C@@H]2O[C@H](CO)[C@@H](O)[C@H]2O)s1
- inhibition at 1000 µM (Ehrlich [1]): 1%
- Activity (Human alphaherpesvirus 1): inactive
- inhibition at 1000 µM (Ehrlich [2]): 6.8%
- Activity (KB): inactive

Structure (SMILES): NC(=O)c1ncn([C@@H]2O[C@H](CO)[C@@H](O)[C@H]2O)n1 [RIBAVIRIN]
- Time (Human respirovirus 1 [16]): 10 days
- Activity (Mus musculus [17]): Non-toxic
- Time (Human respirovirus 1 [18]): 12 days
